# From ChEMBL document CHEMBL4152188, “Design, synthesis and biological evaluation of C(4) substituted monobactams as antibacterial agents against multidrug-resistant Gram-negative bacteria” (Eur J Med Chem, 2018)
# Tests used:
# Assay type in all cases: functional
# Escherichia coli [1] = assay: Antibacterial activity against Escherichia coli isolate 210737 after 18 hrs in presence of BPL by CLSI broth microdilution method; details: isolate 210737, 18 h
# Summary of the method: (§1)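 CLSI broth microdilution against clinical isolates (ESBL E. coli, KPC-2 MDR K. pneumoniae, IMP-4 MDR P. aeruginosa; five per species). Iron limitation: Mueller-Hinton broth supplemented with 16 mg/liter 2,2'-bipyridyl to complex iron and induce iron uptake systems. Read-out: MIC.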
# Escherichia coli [2] = assay: Antibacterial activity against extended-spectrum beta-lactamase producing Escherichia coli isolate 209285 after 18 hrs in presence of BPL by CLSI broth microdilution method; details: isolate 209285, 18 h; summary of the method: as §1
# Escherichia coli [3] = assay: Antibacterial activity against extended-spectrum beta-lactamase producing Escherichia coli isolate 208687 after 18 hrs in presence of BPL by CLSI broth microdilution method; details: isolate 208687, 18 h; summary of the method: as §1
# Escherichia coli [4] = assay: Selectivity index, ratio of MIC for against extended-spectrum beta-lactamase producing Escherichia coli isolate 106342 to MIC for extended-spectrum beta-lactamase producing Escherichia coli isolate 106342 in presence of BPL
# Pseudomonas aeruginosa [5] = assay: Antibacterial activity against IMP-4 producing Pseudomonas aeruginosa isolate 209321 after 18 hrs in presence of BPL by CLSI broth microdilution method; details: isolate 209321, 18 h; summary of the method: as §1
# Pseudomonas aeruginosa [6] = assay: Antibacterial activity against IMP-4 producing Pseudomonas aeruginosa isolate 209471 after 18 hrs in presence of BPL by CLSI broth microdilution method; details: isolate 209471, 18 h; summary of the method: as §1
# Pseudomonas aeruginosa [7] = assay: Antibacterial activity against IMP-4 producing Pseudomonas aeruginosa isolate 207272 after 18 hrs in presence of BPL by CLSI broth microdilution method; details: isolate 207272, 18 h; summary of the method: as §1
# Pseudomonas aeruginosa [8] = assay: Selectivity index, ratio of MIC for against IMP-4 producing Pseudomonas aeruginosa isolate 212886 to MIC for against IMP-4 producing Pseudomonas aeruginosa isolate 212886 in presence of BPL
# Klebsiella pneumoniae [9] = assay: Antibacterial activity against KPC-2 producing Klebsiella pneumoniae isolate 209735 after 18 hrs in presence of BPL by CLSI broth microdilution method; details: isolate 209735, 18 h; summary of the method: as §1
# Pseudomonas aeruginosa [10] = assay: Selectivity index, ratio of MIC for against IMP-4 producing Pseudomonas aeruginosa isolate 209471 to MIC for against IMP-4 producing Pseudomonas aeruginosa isolate 209471 in presence of BPL
# Klebsiella pneumoniae [11] = assay: Antibacterial activity against KPC-2 producing Klebsiella pneumoniae isolate 209735 after 18 hrs by CLSI broth microdilution method; details: isolate 209735, 18 h
# Escherichia coli [12] = assay: Antibacterial activity against extended-spectrum beta-lactamase producing Escherichia coli isolate 209285 after 18 hrs by CLSI broth microdilution method; details: isolate 209285, 18 h
# Escherichia coli [13] = assay: Selectivity index, ratio of MIC for against extended-spectrum beta-lactamase producing Escherichia coli isolate 212648 to MIC for extended-spectrum beta-lactamase producing Escherichia coli isolate 212648 in presence of BPL
# Pseudomonas aeruginosa [14] = assay: Antibacterial activity against IMP-4 producing Pseudomonas aeruginosa isolate 208247 after 18 hrs by CLSI broth microdilution method; details: isolate 208247, 18 h
# Pseudomonas aeruginosa [15] = assay: Selectivity index, ratio of MIC for against IMP-4 producing Pseudomonas aeruginosa isolate 209321 to MIC for against IMP-4 producing Pseudomonas aeruginosa isolate 209321 in presence of BPL
# Klebsiella pneumoniae [16] = assay: Antibacterial activity against KPC-2 producing Klebsiella pneumoniae isolate 212232 after 18 hrs in presence of BPL by CLSI broth microdilution method; details: isolate 212232, 18 h; summary of the method: as §1
# Klebsiella pneumoniae [17] = assay: Antibacterial activity against KPC-2 producing Klebsiella pneumoniae isolate 209632 after 18 hrs by CLSI broth microdilution method; details: isolate 209632, 18 h
# Klebsiella pneumoniae [18] = assay: Antibacterial activity against KPC-2 producing Klebsiella pneumoniae isolate 212229 after 18 hrs in presence of BPL by CLSI broth microdilution method; details: isolate 212229, 18 h; summary of the method: as §1
# Pseudomonas aeruginosa [19] = assay: Antibacterial activity against IMP-4 producing Pseudomonas aeruginosa isolate 207272 after 18 hrs by CLSI broth microdilution method; details: isolate 207272, 18 h
# Klebsiella pneumoniae [20] = assay: Antibacterial activity against KPC-2 producing Klebsiella pneumoniae isolate 212232 after 18 hrs by CLSI broth microdilution method; details: isolate 212232, 18 h
# Klebsiella pneumoniae [21] = assay: Antibacterial activity against KPC-2 producing Klebsiella pneumoniae isolate 212423 after 18 hrs in presence of BPL by CLSI broth microdilution method; details: isolate 212423, 18 h; summary of the method: as §1
# Escherichia coli [22] = assay: Selectivity index, ratio of MIC for against Escherichia coli isolate 210737 to MIC for Escherichia coli isolate 210737 in presence of BPL
# Escherichia coli [23] = assay: Antibacterial activity against extended-spectrum beta-lactamase producing Escherichia coli isolate 106342 after 18 hrs by CLSI broth microdilution method; details: isolate 106342, 18 h
# Escherichia coli [24] = assay: Antibacterial activity against extended-spectrum beta-lactamase producing Escherichia coli isolate 106342 after 18 hrs in presence of BPL by CLSI broth microdilution method; details: isolate 106342, 18 h; summary of the method: as §1
# Escherichia coli [25] = assay: Antibacterial activity against extended-spectrum beta-lactamase producing Escherichia coli isolate 212648 after 18 hrs in presence of BPL by CLSI broth microdilution method; details: isolate 212648, 18 h; summary of the method: as §1
# Klebsiella pneumoniae [26] = assay: Antibacterial activity against KPC-2 producing Klebsiella pneumoniae isolate 209632 after 18 hrs in presence of BPL by CLSI broth microdilution method; details: isolate 209632, 18 h; summary of the method: as §1
# Escherichia coli [27] = assay: Selectivity index, ratio of MIC for against extended-spectrum beta-lactamase producing Escherichia coli isolate 209285 to MIC for extended-spectrum beta-lactamase producing Escherichia coli isolate 209285 in presence of BPL
# Pseudomonas aeruginosa [28] = assay: Antibacterial activity against IMP-4 producing Pseudomonas aeruginosa isolate 209471 after 18 hrs by CLSI broth microdilution method; details: isolate 209471, 18 h
# Klebsiella pneumoniae [29] = assay: Selectivity index, ratio of MIC for against KPC-2 producing Klebsiella pneumoniae isolate 209735 to MIC for against KPC-2 producing Klebsiella pneumoniae isolate 209735 in presence of BPL
# Pseudomonas aeruginosa [30] = assay: Selectivity index, ratio of MIC for against IMP-4 producing Pseudomonas aeruginosa isolate 208247 to MIC for against IMP-4 producing Pseudomonas aeruginosa isolate 208247 in presence of BPL
# Klebsiella pneumoniae [31] = assay: Selectivity index, ratio of MIC for against KPC-2 producing Klebsiella pneumoniae isolate 212232 to MIC for against KPC-2 producing Klebsiella pneumoniae isolate 212232 in presence of BPL
# Klebsiella pneumoniae [32] = assay: Selectivity index, ratio of MIC for against KPC-2 producing Klebsiella pneumoniae isolate 212229 to MIC for against KPC-2 producing Klebsiella pneumoniae isolate 212229 in presence of BPL
# Escherichia coli [33] = assay: Antibacterial activity against extended-spectrum beta-lactamase producing Escherichia coli isolate 208687 after 18 hrs by CLSI broth microdilution method; details: isolate 208687, 18 h
# Pseudomonas aeruginosa [34] = assay: Antibacterial activity against IMP-4 producing Pseudomonas aeruginosa isolate 208247 after 18 hrs in presence of BPL by CLSI broth microdilution method; details: isolate 208247, 18 h; summary of the method: as §1
# Klebsiella pneumoniae [35] = assay: Antibacterial activity against KPC-2 producing Klebsiella pneumoniae isolate 212229 after 18 hrs by CLSI broth microdilution method; details: isolate 212229, 18 h
# Pseudomonas aeruginosa [36] = assay: Antibacterial activity against IMP-4 producing Pseudomonas aeruginosa isolate 212886 after 18 hrs by CLSI broth microdilution method; details: isolate 212886, 18 h
# Escherichia coli [37] = assay: Antibacterial activity against Escherichia coli isolate 210737 after 18 hrs by CLSI broth microdilution method; details: isolate 210737, 18 h
# Klebsiella pneumoniae [38] = assay: Selectivity index, ratio of MIC for against KPC-2 producing Klebsiella pneumoniae isolate 209632 to MIC for against KPC-2 producing Klebsiella pneumoniae isolate 209632 in presence of BPL
# Klebsiella pneumoniae [39] = assay: Selectivity index, ratio of MIC for against KPC-2 producing Klebsiella pneumoniae isolate 212423 to MIC for against KPC-2 producing Klebsiella pneumoniae isolate 212423 in presence of BPL
# Escherichia coli [40] = assay: Antibacterial activity against extended-spectrum beta-lactamase producing Escherichia coli isolate 212648 after 18 hrs by CLSI broth microdilution method; details: isolate 212648, 18 h
# Pseudomonas aeruginosa [41] = assay: Selectivity index, ratio of MIC for against IMP-4 producing Pseudomonas aeruginosa isolate 207272 to MIC for against IMP-4 producing Pseudomonas aeruginosa isolate 207272 in presence of BPL
# Pseudomonas aeruginosa [42] = assay: Antibacterial activity against IMP-4 producing Pseudomonas aeruginosa isolate 212886 after 18 hrs in presence of BPL by CLSI broth microdilution method; details: isolate 212886, 18 h; summary of the method: as §1
# Escherichia coli [43] = assay: Selectivity index, ratio of MIC for against extended-spectrum beta-lactamase producing Escherichia coli isolate 208687 to MIC for extended-spectrum beta-lactamase producing Escherichia coli isolate 208687 in presence of BPL
# Pseudomonas aeruginosa [44] = assay: Antibacterial activity against IMP-4 producing Pseudomonas aeruginosa isolate 209321 after 18 hrs by CLSI broth microdilution method; details: isolate 209321, 18 h
# Klebsiella pneumoniae [45] = assay: Antibacterial activity against KPC-2 producing Klebsiella pneumoniae isolate 212423 after 18 hrs by CLSI broth microdilution method; details: isolate 212423, 18 h
smiles,measurement,setting,value
Cc1nnc(SC[C@@H]2[C@H](NC(=O)/C(=N\OC(c3cc(=O)c(O)cn3O)C(C)C)c3csc(N)n3)C(=O)N2S(=O)(=O)O)s1 (stereo not given in full),MIC,Escherichia coli [1],0.25 µg/mL
same,MIC,Escherichia coli [2],1 µg/mL
same,MIC,Escherichia coli [3],0.125 µg/mL
same,Selectivity Index,Escherichia coli [4],2
same,MIC,Pseudomonas aeruginosa [5],64 µg/mL
same,MIC,Pseudomonas aeruginosa [6],32 µg/mL
same,MIC,Pseudomonas aeruginosa [7],64 µg/mL
same,Selectivity Index,Pseudomonas aeruginosa [8],>4
same,MIC,Klebsiella pneumoniae [9],0.5 µg/mL
same,Selectivity Index,Pseudomonas aeruginosa [10],1
same,MIC,Klebsiella pneumoniae [11],1 µg/mL
same,MIC,Escherichia coli [12],4 µg/mL
same,Selectivity Index,Escherichia coli [13],2
same,MIC,Pseudomonas aeruginosa [14],> 64 µg/mL
same,Selectivity Index,Pseudomonas aeruginosa [15],1
same,MIC,Klebsiella pneumoniae [16],0.25 µg/mL
same,MIC,Klebsiella pneumoniae [17],1 µg/mL
same,MIC,Klebsiella pneumoniae [18],0.5 µg/mL
same,MIC,Pseudomonas aeruginosa [19],64 µg/mL
same,MIC,Klebsiella pneumoniae [20],2 µg/mL
same,MIC,Klebsiella pneumoniae [21],0.5 µg/mL
same,Selectivity Index,Escherichia coli [22],2
same,MIC,Escherichia coli [23],1 µg/mL
same,MIC,Escherichia coli [24],0.5 µg/mL
same,MIC,Escherichia coli [25],0.25 µg/mL
same,MIC,Klebsiella pneumoniae [26],0.25 µg/mL
same,Selectivity Index,Escherichia coli [27],4
same,MIC,Pseudomonas aeruginosa [28],32 µg/mL
same,Selectivity Index,Klebsiella pneumoniae [29],2
same,Selectivity Index,Pseudomonas aeruginosa [30],1 - 4
same,Selectivity Index,Klebsiella pneumoniae [31],8
same,Selectivity Index,Klebsiella pneumoniae [32],2
same,MIC,Escherichia coli [33],2 µg/mL
same,MIC,Pseudomonas aeruginosa [34],> 64 µg/mL
same,MIC,Klebsiella pneumoniae [35],1 µg/mL
same,MIC,Pseudomonas aeruginosa [36],> 64 µg/mL
same,MIC,Escherichia coli [37],0.5 µg/mL
same,Selectivity Index,Klebsiella pneumoniae [38],4
same,Selectivity Index,Klebsiella pneumoniae [39],2
same,MIC,Escherichia coli [40],0.5 µg/mL
same,Selectivity Index,Pseudomonas aeruginosa [41],1
same,MIC,Pseudomonas aeruginosa [42],16 µg/mL
same,Selectivity Index,Escherichia coli [43],16
same,MIC,Pseudomonas aeruginosa [44],64 µg/mL
same,MIC,Klebsiella pneumoniae [45],1 µg/mL
CC(C)C(O/N=C(\C(=O)N[C@@H]1C(=O)N(S(=O)(=O)O)[C@@H]1CN1CCNC1=O)c1csc(N)n1)c1cc(=O)c(O)cn1O (stereo not given in full),MIC,Escherichia coli [1],0.25 µg/mL
same,MIC,Escherichia coli [2],0.25 µg/mL
same,MIC,Escherichia coli [3],0.5 µg/mL
same,Selectivity Index,Escherichia coli [4],1
same,MIC,Pseudomonas aeruginosa [5],32 µg/mL
same,MIC,Pseudomonas aeruginosa [6],32 µg/mL
same,MIC,Pseudomonas aeruginosa [7],32 µg/mL
same,Selectivity Index,Pseudomonas aeruginosa [8],1
same,MIC,Klebsiella pneumoniae [9],4 µg/mL
same,Selectivity Index,Pseudomonas aeruginosa [10],1
same,MIC,Klebsiella pneumoniae [11],16 µg/mL
same,MIC,Escherichia coli [12],1 µg/mL
same,Selectivity Index,Escherichia coli [13],1
same,MIC,Pseudomonas aeruginosa [14],64 µg/mL
same,Selectivity Index,Pseudomonas aeruginosa [15],1
same,MIC,Klebsiella pneumoniae [16],0.25 µg/mL
same,MIC,Klebsiella pneumoniae [17],4 µg/mL
same,MIC,Klebsiella pneumoniae [18],0.125 µg/mL
same,MIC,Pseudomonas aeruginosa [19],32 µg/mL
same,MIC,Klebsiella pneumoniae [20],1 µg/mL
same,MIC,Klebsiella pneumoniae [21],0.125 µg/mL
same,Selectivity Index,Escherichia coli [22],2
same,MIC,Escherichia coli [23],1 µg/mL
same,MIC,Escherichia coli [24],1 µg/mL
same,MIC,Escherichia coli [25],2 µg/mL
same,MIC,Klebsiella pneumoniae [26],4 µg/mL
same,Selectivity Index,Escherichia coli [27],4
same,MIC,Pseudomonas aeruginosa [28],32 µg/mL
same,Selectivity Index,Klebsiella pneumoniae [29],4
same,Selectivity Index,Pseudomonas aeruginosa [30],1
same,Selectivity Index,Klebsiella pneumoniae [31],4
same,Selectivity Index,Klebsiella pneumoniae [32],2
same,MIC,Escherichia coli [33],1 µg/mL
same,MIC,Pseudomonas aeruginosa [34],64 µg/mL
same,MIC,Klebsiella pneumoniae [35],0.25 µg/mL
same,MIC,Pseudomonas aeruginosa [36],32 µg/mL
same,MIC,Escherichia coli [37],0.5 µg/mL
same,Selectivity Index,Klebsiella pneumoniae [38],1
same,Selectivity Index,Klebsiella pneumoniae [39],4
same,MIC,Escherichia coli [40],2 µg/mL
same,Selectivity Index,Pseudomonas aeruginosa [41],1
same,MIC,Pseudomonas aeruginosa [42],32 µg/mL
same,Selectivity Index,Escherichia coli [43],2
same,MIC,Pseudomonas aeruginosa [44],32 µg/mL
same,MIC,Klebsiella pneumoniae [45],0.5 µg/mL
